Data from ChEMBL document CHEMBL1154674, “Synthesis and evaluation of three 18F-labeled aminophenylbenzothiazoles as amyloid imaging agents” (J Med Chem, 2009).
Blank lines part the entries; values can stand above or below the compound they belong to.

Experiments:
Assay type in all cases: ADME, organism-based, Macaca mulatta
[1] = Drug level in normal rhesus monkey thalamus assessed as standard uptake value at 96.3 MBq, iv after 22.5 mins by microPET; conditions: in vivo, 0.375 h
[2] = Drug level in normal rhesus monkey thalamus assessed as standard uptake value at 96.3 MBq, iv after 105 mins by microPET; conditions: in vivo, 1.75 h
[3] = Drug level in normal rhesus monkey pons assessed as standard uptake value at 96.3 MBq, iv after 27.5 mins by microPET; conditions: in vivo
[4] = Drug level in normal rhesus monkey frontal cortex assessed as standard uptake value at 96.3 MBq, iv after 14 mins by microPET; conditions: in vivo
[5] = Drug level in normal rhesus monkey cerebellum assessed as standard uptake value at 96.3 MBq, iv after 6 mins by microPET; conditions: in vivo, 0.1 h
In short: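 Single normal rhesus monkey; each tracer given iv via the vena saphena, with 1 day between tracer injections. Dynamic μPET ran 180 min (5×60 s, 5×120 s, 9×300 s, 12×600 s). Images were reconstructed by filtered back projection with a RAMP filter. Regional time-activity curves were expressed as SUV.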

[6] = Drug level in normal rhesus monkey parietal cortex assessed as standard uptake value at 96.3 MBq, iv after 105 mins by microPET; conditions: in vivo, 1.75 h
[7] = Drug level in normal rhesus monkey cerebellum assessed as standard uptake value at 96.3 MBq, iv after 1.5 mins by microPET; conditions: in vivo, 0.025 h
In short: (§1)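 One normal rhesus monkey, each tracer given iv via the vena saphena (81.2, 96.3 or 109.4 MBq), with 1 day between tracer injections. Dynamic brain μPET over 180 min used frames of 5 × 60 s, 5 × 120 s, 9 × 300 s and 12 × 600 s. Images were reconstructed by filtered back projection with a RAMP filter. Regional time-activity curves were expressed as SUV.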

[8] = Drug level in normal rhesus monkey thalamus assessed as standard uptake value at 96.3 MBq, iv after 0.5 mins by microPET; conditions: in vivo
[9] = Drug level in normal rhesus monkey parietal cortex assessed as standard uptake value at 96.3 MBq, iv after 115 mins by microPET; conditions: in vivo
[10] = Drug level in normal rhesus monkey thalamus assessed as standard uptake value at 109.4 MBq, iv after 81 mins by microPET; conditions: in vivo, 1.35 h
[11] = Drug level in normal rhesus monkey pons assessed as standard uptake value at 109.4 MBq, iv after 117 mins by microPET; conditions: in vivo, 1.95 h
[12] = Drug level in normal rhesus monkey white matter assessed as standard uptake value at 109.4 MBq, iv after 9.5 mins by microPET; conditions: in vivo
[13] = Drug level in normal rhesus monkey cerebellum assessed as standard uptake value at 109.4 MBq, iv after 47.5 mins by microPET; conditions: in vivo
In short: (§2)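 One normal rhesus monkey received each tracer via the vena saphena, with 1 day between injections. Dynamic μPET ran 180 min for 18F tracers (5×60 s, 5×120 s, 9×300 s, 12×600 s) and 90 min for the 11C tracer (5×60 s, 5×120 s, 9×300 s, 3×600 s). Filtered back-projection reconstruction (RAMP filter) was used. Time-activity curves were drawn to give regional SUV.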

[14] = Drug level in normal rhesus monkey white matter assessed as standard uptake value at 109.4 MBq, iv after 117 mins by microPET; conditions: in vivo, 1.95 h
[15] = Drug level in normal rhesus monkey frontal cortex assessed as standard uptake value at 109.4 MBq, iv after 123 mins by microPET; conditions: in vivo, 2.05 h
[16] = Drug level in normal rhesus monkey white matter assessed as standard uptake value at 109.4 MBq, iv after 27.5 mins by microPET; conditions: in vivo
[17] = Drug level in normal rhesus monkey parietal cortex assessed as standard uptake value at 109.4 MBq, iv after 27.5 mins by microPET; conditions: in vivo
[18] = Drug level in normal rhesus monkey cerebellum assessed as standard uptake value at 109.4 MBq, iv after 93 mins by microPET; conditions: in vivo, 1.55 h
[19] = Drug level in normal rhesus monkey pons assessed as standard uptake value at 81.2 MBq, iv after 37.5 mins by microPET; conditions: in vivo, 0.625 h
[20] = Drug level in normal rhesus monkey white matter assessed as standard uptake value at 81.2 MBq, iv after 3.5 mins by microPET; conditions: in vivo
[21] = Drug level in normal rhesus monkey pons assessed as standard uptake value at 81.2 MBq, iv after 155 mins by microPET; conditions: in vivo
[22] = Drug level in normal rhesus monkey white matter assessed as standard uptake value at 81.2 MBq, iv after 0.5 mins by microPET; conditions: in vivo
[23] = Drug level in normal rhesus monkey cerebellum assessed as standard uptake value at 81.2 MBq, iv after 65 mins by microPET; conditions: in vivo; in short: as §1
[24] = Drug level in normal rhesus monkey white matter assessed as standard uptake value at 81.2 MBq, iv after 175 mins by microPET; conditions: in vivo
[25] = Drug level in normal rhesus monkey thalamus assessed as standard uptake value at 81.2 MBq, iv after 0.5 mins by microPET; conditions: in vivo
[26] = Drug level in normal rhesus monkey thalamus assessed as standard uptake value at 81.2 MBq, iv after 57.5 mins by microPET; conditions: in vivo
[27] = Drug level in normal rhesus monkey white matter assessed as standard uptake value at 152.9 MBq, iv after 4.5 mins by microPET; conditions: in vivo, 0.075 h
[28] = Drug level in normal rhesus monkey cerebellum assessed as standard uptake value at 152.9 MBq, iv after 42.5 mins by microPET; conditions: in vivo; in short: as §2
[29] = Drug level in normal rhesus monkey pons assessed as standard uptake value at 152.9 MBq, iv after 3.5 mins by microPET; conditions: in vivo
[30] = Drug level in normal rhesus monkey frontal cortex assessed as standard uptake value at 152.9 MBq, iv after 22.5 mins by microPET; conditions: in vivo, 0.375 h
In short: (§3)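 Single normal rhesus monkey; tracer given iv via the vena saphena, 1 day apart from the other tracer injections. Dynamic μPET ran 90 min (5×60 s, 5×120 s, 9×300 s, 3×600 s). Images were reconstructed by filtered back projection with a RAMP filter. Regional time-activity curves were expressed as SUV.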

[31] = Drug level in normal rhesus monkey thalamus assessed as standard uptake value at 152.9 MBq, iv after 0.5 mins by microPET; conditions: in vivo
[32] = Drug level in normal rhesus monkey pons assessed as standard uptake value at 152.9 MBq, iv after 42.5 mins by microPET; conditions: in vivo
[33] = Drug level in normal rhesus monkey cerebellum assessed as standard uptake value at 152.9 MBq, iv after 27.5 mins by microPET; conditions: in vivo; in short: as §3
[34] = Drug level in normal rhesus monkey white matter assessed as standard uptake value at 152.9 MBq, iv after 27.5 mins by microPET; conditions: in vivo
[35] = Drug level in normal rhesus monkey pons assessed as standard uptake value at 152.9 MBq, iv after 10 mins by microPET; conditions: in vivo
[36] = Drug level in normal rhesus monkey cerebellum assessed as standard uptake value at 152.9 MBq, iv after 47.5 mins by microPET; conditions: in vivo; in short: as §2

SUV [1]: 2.35
SUV [2]: 2.08
SUV [3]: 1.61
SUV [4]: 2.19
SUV [5]: 1.72
SUV [6]: 1.35
SUV [7]: 1.17
SUV [8]: 0.63
SUV [9]: 1.3
SMILES: CN(C)c1ccc2nc(-c3ccc([18F])cc3)sc2c1

SUV [10]: 5.18
SUV [11]: 4.76
SUV [12]: 2.99
SUV [13]: 3.54
SUV [14]: 3.71
SUV [15]: 4.13
SUV [16]: 3.2
SUV [17]: 4.84
SUV [18]: 2.52
SMILES: Nc1ccc2nc(-c3ccc([18F])cc3)sc2c1

SUV [19]: 5.487
SUV [20]: 3.019
SUV [21]: 5.431
SUV [22]: 0.621
SUV [23]: 1.88
SUV [24]: 4.226
SUV [25]: 0.855
SUV [26]: 5.552
SMILES: CNc1ccc2nc(-c3ccc([18F])cc3)sc2c1

SUV [27]: 1.334
SUV [28]: 0.936
SUV [29]: 1.502
SUV [30]: 1.373
SUV [31]: 0.038
SUV [32]: 1.179
SUV [33]: 1.258
SUV [34]: 1.209
SUV [35]: 2.036
SUV [36]: 0.866
SMILES: [11CH3]Nc1ccc(-c2nc3ccc(O)cc3s2)cc1 [PITTSBURGH COMPOUND B]
